# Measurements taken from PMC7115683 (European Journal of Medicinal Chemistry, 2013).
# B1: UDA: reference agent in the CRFK antiviral assay, values in μg/ml; not explained in the paper (protein, UniProt P11218 24-372, looked up)
# Lectin/endochitinase 1: QRCGSQGGGGTCPALWCCSIWGWCGDSEPYCGRTCENKCWSGERSDHRCGAAVGNPPCGQDRCCSVHGWCGGGNDYCSGSKCQYRCSSSVRGPRVALSGNSTANSIGNVVVTEPLFDQMFSHRKDCPSQGFYSYHSFLVAAESFPAFGTIGDVATRKREVAAFLAHISQATSGERSDVENPHAWGLCHINTTTVTENDFCTSSDWPCAAGKKYSPRGPIQLTHNFNYGLAGQAIGEDLIQNPDLVEKDPIISFKTALWFWMSQHDNKPSCHDIVLNANSAANRIPNKGVIGNIISRAFGHDDFAVRSSSIGFYKRYCDMLGVSYGHDLKYWFDNTPSSEFQRIQMRVAA
# What was measured:
# [1] = system: Madin Darby canine kidney (MDCK) cells; details: 50% cytotoxic concentration, MTS assay
# [2] = system: Feline herpes virus; test: Anti-Feline Herpes Virus activity in CRFK cell cultures; format: cell-based; details: for EC50: CRFK, read-out: EC50 Feline herpes virus
# [3] = system: CT DNA; test: CT DNA binding, fluorescence titration; details: emission band at 380 nm upon addition of CT DNA
# Outline: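 Steady-state fluorescence at ambient temperature. Test compound (17.1 μM) in buffered methanol titrated with CT DNA (0.5–150 μM). Excitation 330 nm, emission monitored at 376 nm.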
# [4] = system: P. falciparum (CQ^R) Dd2 strain; test: In vitro antimalarial activity, Dd2 strain; format: cell-based, Plasmodium falciparum
# [5] = system: CT DNA; test: CT DNA binding, UV spectrophotometry titration; details: both absorptions (255 and 330 nm), CT-DNA addition
# Outline: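 Test compound (30 μM) in buffered methanol titrated with CT-DNA (4–200 μM). UV–visible spectra recorded 200–1100 nm in a 1 cm quartz cuvette, cell holder at 25 °C. Changes followed at the 255 nm and 330 nm absorption bands.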
# [6] = μ-oxo heme binding, UV-visible titration and Job's plot; details: pH 5.8; association constant, HypSpec
# Outline: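 UV–visible titration of test compound with μ-oxo heme at pH 5.8, plus Job plot (absorbance ratio A/A0 against mole fraction of test compound). Binding constant (log K) computed with HypSpec.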
# [7] = Monomeric heme binding, UV-visible titration and Job's plot; details: association constant, HypSpec
# Outline: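 UV–visible titration of test compound with monomeric heme at pH 7.4 (HEPES) and at food-vacuole pH 5.6 (MES), 1 cm cuvette at 25 °C. Association constants (log K) derived from the titration curves by non-linear least-squares fitting in HypSpec.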
# [8] = system: P. falciparum (CQ^S) D10 strain; test: In vitro antimalarial activity, parasite lactate dehydrogenase assay, D10 strain; format: cell-based; details: Plasmodium falciparum, D10, read-out: D10 IC50
# [9] = system: Crandell-Rees Feline Kidney (CRFK) cell cultures; details: MTS assay, HHA, UDA
# [10] = system: Feline corona virus (FIPV); test: Anti-Feline Corona Virus activity in CRFK cell cultures; format: cell-based; details: HHA, UDA
molecule,measurement,setting,value
Ethyl 2-(3-((7-chloroquinolin-4-yl)amino)propylamino)-4-methylpyrimidine-5-carboxylate [Compound 5g],CC50,[1],10.3 µM
"COC(=O)c1c(C)nc(NCCCNc2ccnc3cc(Cl)ccc23)nc1-c1ccccc1 [Compound 5a, Methyl 2-(3-((7-chloroquinolin-4-yl)amino)propylamino)-4-methyl-6-phenylpyrimidine-5-carboxylate]",EC50,[2],> 20 µM
"CCOC(=O)c1c(C)nc(NCCCCNc2ccnc3cc(Cl)ccc23)nc1-c1ccc(Cl)cc1 [Compound 5e, Ethyl 4-(4-chlorophenyl)-2-(4-((7-chloroquinolin-4-yl)amino)butylamino)-6-methylpyrimidine-5-carboxylate]",EC50,[2],> 100 µM
"Cc1nc(NCCCCNc2ccnc3cc(Cl)ccc23)nc(-c2ccccc2)c1C(=O)OC(C)C [Compound 5b, i-Propyl 2-(4-((7-chloroquinolin-4-yl)amino)butylamino)-4-methyl-6-phenylpyrimidine-5-carboxylate]",EC50,[2],> 20 µM
same,shift in emission band,[3],80 nm
same,fold increase in antimalarial activity than the standard CQ,[4]; CQ^R strain of P. falciparum,2 fold
same,bathochromic shift,[5],~3 nm
"CCOC(=O)c1c(C)nc(NCCCCNc2ccnc3cc(Cl)ccc23)nc1-c1ccccc1[N+](=O)[O-] [Compound 5c, Ethyl 2-(4-((7-chloroquinolin-4-yl)amino)butylamino)-4-methyl-6-(2-nitrophenyl)pyrimidine-5-carboxylate]",EC50,[2],> 100 µM
"CCN(CC)CCCC(C)Nc1ccnc2cc(Cl)ccc12 (stereo not drawn) [CQ, Chloroquine]","μ-oxoheme, log K ± σ",[6],5.58 ± 0.006
same,"Monomeric heme, log K ± σ",[7]; pH 5.6 (MES buffer),4.65 ± 0.052
same,"Monomeric heme, log K ± σ",[7]; pH 7.4 (HEPES buffer),5.15 ± 0.176
same,IC50,[8],0.035 µM
same,IC50,"[4]; Plasmodium falciparum, DD2, read-out: Dd2 IC50",0.222 µM
"CCOC(=O)c1c(C)nc(OCCCNc2ccnc3cc(Cl)ccc23)nc1-c1ccccc1 [Compound 5d, Ethyl 2-(3-((7-chloroquinolin-4-yl)amino)propoxy)-4-methyl-6-phenylpyrimidine-5-carboxylate]",EC50,[2],> 100 µM
"CCOC(=O)c1c(C)nc(NCCCCNc2ccnc3cc(Cl)ccc23)nc1-c1ccc(F)cc1 [Compound 5f, Ethyl 4-(4-fluorophenyl)-2-(4-((7-chloroquinolin-4-yl)amino)butylamino)-6-methylpyrimidine-5-carboxylate]",EC50,[2],> 100 µM
B1,EC50 Feline herpes virus,"[2]; CRFK cell cultures, HHA, UDA",1.0 mg/L
same,CC50,[9],63.2 mg/L
same,EC50 Feline corona virus (FIPV),[10],1.6 mg/L
